Source: PubChem (several laboratories)
Mot1-301 SUMO: blocks SUMOylation pathway, rescuing yeast Mot1-301 growth; growth rescue, % at 18.8 µM; 1% of 320,000 active; AID 2716; S. cerevisiae Mot1-301 growth rescue, ATP luminescence, 38.5C; percent above DMSO median, 100 means doubled;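 active = every valid replicate shows activation above 250% relative to neutral control wells; inactive = the rest, any valid replicate at or below 250%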
CSC inhib: cancer stem cell inhibition. cancer stem cell-like cells viability, luminescence. inhibition, % at 7.5 µM. 1.1% of 300,000 active; in the data active = inhibition above about 75%; tested in HMLE shEcad cells
Beta cell apopt: blocks beta cell apoptosis. 0.8% of 300,000 active. protection from apoptosis, % (test concentration not listed). INS-1E cytokine-induced death, ATP luminescence, 48 h; percent of positive-control rescue, neutral wells zero. AID 435005;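 active = Every replicate reaches about 75%, or at least half do and their mean reaches it too, limit read from the data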;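 also: higher means more ATP so stronger rescue from cytokine killing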
T cruzi inh: blocks replication of Trypanosoma cruzi; inhibition, % (concentration not given with the values); 1.4% of 300,000 active; T. cruzi beta-gal in NIH3T3, luminescence, 90 h;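 active = mean inhibition across valid replicates above about 55%, limit read from the data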;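 also: signal also drops with host cell toxicity which is not excluded here; higher percent means less beta-gal luminescence so fewer parasites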
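assay system = mouse NIH/3T3 fibroblasts infected with β-gal-expressing T. cruzi Tulahuen C4 | input = 5,000 NIH/3T3 host cells per well | buffer or medium = DMEM plus 2% FBS | timing = 3 h host attachment, then at least 90 h co-culture | measured by = GalScreen luminescence, 60 min | evaluation = luminescence reflecting intracellular parasite burden, expressed as percent inhibition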
Efflux pump inh: blocks antifungal efflux pumps in multiplex yeast assay. S. cerevisiae Candida pump triplex, Nile Red efflux. inhibition, % at 10 µM. 0.44% of 330,000 active;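 active = plate passing quality check with inhibition over a set limit, or well fluorescence over plate mean plus 4 SD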;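 also: Nile Red retained in pooled yeast measured as flow cytometry median fluorescence; higher means more Nile Red kept so more efflux inhibition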
WT yeast gro inh: growth inhibition of WT yeast, mitochondrial fusion screen | AID 1362 | 2.1% of 190,000 active | inhibition, % at 10 µM | mitochondrial fusion phenotypic screen, WT strain; in the data active = inhibition above about 58%; tested in S. cerevisiae
Yeast Mot1 SUMO: SUMO pathway inhibitors in yeast Mot1-301 growth | shares compounds with Mot1-301 SUMO | S. cerevisiae Mot1-301 galactose growth, ATP luminescence, 24 h; -100 = growth of slx-deleted rescue strain | growth activity, percent, % at 42 µM | 2,300 tested, under 10 active;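 active = Signal drops as the depositor expects, and the fitted half-maximal dose is no more than ten times the top valid tested dose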;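 also: more negative values mean stronger growth rescue toward the control strain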
Of the large screens only hits and unclear results are named; the others gave an inactive call (follow-up assays come after a bar, where shown); ! = a repeat was not active. An excerpt weighted towards active compounds, which were near 4.8% of everything screened.

Cc1ccccc1NC(=S)N1CCCC1	none
O=C(COC(=O)c1cc([N+](=O)[O-])ccc1N1CCOCC1)Nc1ccc(Cl)cc1	none (no result: Beta cell apopt, WT yeast gro inh)
Cc1ccc(NC(=S)NCc2ccc(Cl)cc2)c(C)c1	none (no result: WT yeast gro inh)
O=S(=O)(c1ccc(C2CCCCC2)cc1)N1CCCC1	Mot1-301 SUMO 621 | Yeast Mot1 SUMO inactive
O=C(O)CCCNC(=O)c1ccccn1	none
COCCN(Cc1ccccc1)C(=O)C1CCN(S(=O)(=O)c2ccc3c(c2)OCCO3)CC1	none (no result: CSC inhib, T cruzi inh, WT yeast gro inh)
COc1ccc(/C=C(/C(=O)NCc2ccccc2)c2ccccc2)cc1	none
CCn1nc(C)cc1-c1nnc(SCC(=O)Nc2ccccc2)n1CCCOC	none (no result: WT yeast gro inh)
C/C(=N\N=C(/N)SC1CC(=O)N(c2ccccc2)C1=O)c1cccs1 (stereo not given)	none
N#CCN(N=Nc1ccccc1)c1ccccc1	Mot1-301 SUMO 617 (no result: WT yeast gro inh) | Yeast Mot1 SUMO inactive
O=C(Cc1cccs1)N1CCCC(c2nc3c(nnn3Cc3ccc(F)cc3)c(=O)[nH]2)C1 (stereo not given)	Mot1-301 SUMO 533 (no result: CSC inhib) | Yeast Mot1 SUMO inactive
Cc1ccc(N(CCC#N)C(=O)CN2C(=O)NC(Cc3ccccc3)C2=O)cc1 (stereo not given)	none (no result: Mot1-301 SUMO, CSC inhib)
CCCn1nc(C(=O)NNC(=O)Cc2ccc(S(=O)(=O)N3CCOCC3)s2)c2ccccc2c1=O	none (no result: WT yeast gro inh)
O=C(Nc1cccc(Cl)c1)OCc1cncs1	Mot1-301 SUMO active | Yeast Mot1 SUMO inactive
Cc1ccnc(NC(=O)CNC(=O)c2ccc(Br)o2)c1	Mot1-301 SUMO 493 (no result: WT yeast gro inh) | Yeast Mot1 SUMO inactive
O=C(COC(=O)c1cccc(Br)c1)Nc1ccc2[nH]c(=O)[nH]c2c1	Mot1-301 SUMO 510 (no result: Beta cell apopt, WT yeast gro inh) | Yeast Mot1 SUMO inactive
CCCNCC(O)COc1ccccc1C(=O)CCc1ccccc1 (stereo not given)	Mot1-301 SUMO 400! | Yeast Mot1 SUMO inactive
CC(OC(=O)c1ccc2c(c1)S(=O)(=O)c1ccccc1C2=O)C(N)=O (stereo not given)	none (no result: WT yeast gro inh)
CCOc1ccc(CCNC(=O)c2c(C)nn(-c3ccccc3)c2Cl)cc1OCC	none (no result: WT yeast gro inh)
COc1ccccc1NC(=O)c1ccc(-n2ccnc2)c([N+](=O)[O-])c1	Mot1-301 SUMO 513 (no result: WT yeast gro inh) | Yeast Mot1 SUMO inactive
CN(C(=O)CNC(=O)c1ccc(Br)o1)C1CCCCC1	none (no result: WT yeast gro inh)
CN(C)CCCN(C(=O)c1sc2ccccc2c1Cl)c1nc2c(F)cccc2s1	none
CCCS(=O)(=O)N1CCC(C(=O)N2CCc3ccccc3C2)CC1	Mot1-301 SUMO 397 | Yeast Mot1 SUMO inactive
CCC1CCCCN1C(=O)CCC(=O)Nc1nnc(C(F)(F)F)s1 (stereo not given)	none (no result: WT yeast gro inh)
Cc1ccccc1C(=O)N(CC(=O)Nc1sc(C)c(C)c1C(N)=O)C1CCCC1	none (no result: WT yeast gro inh)
CN1CCCC(CN2c3ccccc3Sc3ccccc32)C1 (stereo not given)	none (no result: Beta cell apopt, WT yeast gro inh)
CCOC(=O)N1CCC(NS(=O)(=O)c2ccc(C)c(Cl)c2)CC1	Mot1-301 SUMO 559 (no result: WT yeast gro inh) | Yeast Mot1 SUMO inactive
O=S(=O)(/N=C(/c1ccccc1)N1CCOCC1)c1ccc(Br)cc1	none (no result: CSC inhib, Beta cell apopt, WT yeast gro inh)
Cc1cc(=O)c(C(=O)O)cn1Nc1ccc(Cl)cc1	Mot1-301 SUMO active | Yeast Mot1 SUMO inactive
CCOC(=O)N1CCN(C(=O)c2ccccc2-c2ccccc2)CC1	Mot1-301 SUMO 436 | Yeast Mot1 SUMO inactive
Cc1ccc2c(C)nc(N/C(N)=N/S(=O)(=O)c3ccc([N+](=O)[O-])cc3)nc2c1	T cruzi inh 55.1 (no result: Mot1-301 SUMO)
O=C(CCc1nc2sc3c(c2c(=O)[nH]1)CCCC3)N1CCN(c2ccccc2)CC1	Mot1-301 SUMO 772 (no result: WT yeast gro inh) | Yeast Mot1 SUMO inactive
O=C(/C=C/c1ccc(Cl)cc1)c1cccnc1	none (no result: T cruzi inh)
O=S(=O)(NCC1CCCO1)c1cc(Cl)ccc1Br (stereo not given)	Mot1-301 SUMO 467 | Yeast Mot1 SUMO inactive
COc1cc2c(cc1OC)C(c1ccccc1[N+](=O)[O-])N(C(C)=O)CC2 (stereo not given)	Mot1-301 SUMO 384 (no result: WT yeast gro inh) | Yeast Mot1 SUMO inactive
CN(C)CCN(C(=O)c1ccc2ccccc2c1)c1nc2ccc(F)cc2s1	none (no result: WT yeast gro inh)
CSCC[C@H](NC(=O)CC(C)(C)C)c1nc2ccccc2[nH]1	Mot1-301 SUMO 422 | Yeast Mot1 SUMO inactive
C=CCOc1ccccc1CN1CCCC(CCC(=O)N(C)CCc2ccccn2)C1 (stereo not given)	Mot1-301 SUMO 682, T cruzi inh 56 (no result: Beta cell apopt) | Yeast Mot1 SUMO inactive
COc1cc(C2NCC(c3ccc(Cl)cc3Cl)c3c2[nH]c2ccccc32)cc(OC)c1OC (stereo not given)	CSC inhib 81, WT yeast gro inh 82
CCNC(=S)Nc1ccc(C)c(S(=O)(=O)Nc2ccccc2OC)c1	Mot1-301 SUMO 398 (no result: WT yeast gro inh) | Yeast Mot1 SUMO inactive
CC(NC(=O)OCc1ccccc1)C(=O)N1CC(O)CC1C(=O)O (stereo not given)	Mot1-301 SUMO 451 (no result: CSC inhib, Beta cell apopt, Efflux pump inh) | Yeast Mot1 SUMO inactive
COc1ccc(NC(=O)CN(C)C(=O)c2cc(C)on2)cc1	Mot1-301 SUMO 678 (no result: WT yeast gro inh) | Yeast Mot1 SUMO inactive
O=C(NCc1cccnc1)C1CCN(S(=O)(=O)c2cccnc2)CC1	Mot1-301 SUMO active | Yeast Mot1 SUMO inactive
O=C(Nc1ccc(SC(F)(F)F)cc1)c1ccccn1	none
COc1cccc(C(=O)N2CCN(S(=O)(=O)Cc3ccccc3)CC2)c1OC	Mot1-301 SUMO 530 | Yeast Mot1 SUMO inactive
COc1ccc(C(C(=O)NC2CCCC2)N(CCCO)C(=O)c2snc(C(N)=O)c2N)cc1 (stereo not given)	T cruzi inh inconclusive (no result: CSC inhib, WT yeast gro inh)
CC1C(=O)C(C)C(c2ccccc2F)NC1c1ccccc1F (stereo not given)	none (no result: WT yeast gro inh)
O=C(O)COc1ccc(=O)n(-c2ccccc2)n1	Mot1-301 SUMO active (no result: CSC inhib) | Yeast Mot1 SUMO inactive
S=C(NCc1ccco1)Nc1ccc(Oc2ccccc2)cc1	WT yeast gro inh 67
O=C(NC(=S)Nc1ccc(Br)c(Cl)c1)C1CC1	none (no result: WT yeast gro inh)
c1ccc(-c2cc3ccccc3cn2)cc1	Mot1-301 SUMO 372 (no result: T cruzi inh, WT yeast gro inh) | Yeast Mot1 SUMO inactive
O=[N+]([O-])c1cccc(N=NN(CCO)c2cccc([N+](=O)[O-])c2)c1	none
COc1ccccc1CNc1nc(SC)ncc1CO	Mot1-301 SUMO 474 | Yeast Mot1 SUMO inactive
CCc1nnc(NS(=O)(=O)c2ccc(N3C(=O)c4ccc(C(=O)O)cc4C3=O)cc2)s1	none
CN(C)CCCN(C(=O)c1ccco1)c1nc2ccc(F)cc2s1	none
CN(C)CCCn1cnc2c(c1=N)C(c1ccccc1)c1ccc3ccccc3c1O2 (stereo not given)	CSC inhib 104.5, Beta cell apopt 98.0 (no result: WT yeast gro inh)
N[C@@H](Cc1ccc(O)c(I)c1)C(=O)O	Mot1-301 SUMO 640 | Yeast Mot1 SUMO inactive
Cc1ccc(Oc2ccccc2NC(=O)C2=COCCO2)cc1	Mot1-301 SUMO 416 (no result: WT yeast gro inh) | Yeast Mot1 SUMO inactive
COC(=O)c1c(-c2ccc3ccccc3c2)csc1NC(=O)Cc1ccc(OC)c(OC)c1	none
CCC(=O)NC(C)c1cc(Cl)c2ccccc2c1O (stereo not given)	none (no result: T cruzi inh, WT yeast gro inh)
O=C(O)c1ccc(C2NCC(c3ccccc3Cl)c3c2[nH]c2ccccc32)cc1 (stereo not given)	none
